According to the M2OR odorant receptor database:

Legend:
Details in all cases: stereoisomer not certain
OR10H3 (Homo sapiens) = target: T1, OR10H3 (Homo sapiens) (UniProt O60404)
T1 sequence (whole entry): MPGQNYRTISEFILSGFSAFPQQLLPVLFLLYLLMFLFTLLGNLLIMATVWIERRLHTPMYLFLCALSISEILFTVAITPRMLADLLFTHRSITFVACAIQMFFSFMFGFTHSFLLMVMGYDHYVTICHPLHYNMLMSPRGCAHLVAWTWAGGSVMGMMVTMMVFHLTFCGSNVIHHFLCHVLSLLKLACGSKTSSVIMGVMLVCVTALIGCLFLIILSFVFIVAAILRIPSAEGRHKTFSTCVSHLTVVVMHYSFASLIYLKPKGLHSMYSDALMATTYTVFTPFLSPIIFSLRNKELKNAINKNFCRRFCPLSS
Summary of the method: (§1)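 Each entry records the cell line, G-protein, co-transfected protein and tags used. Methods varied with the source, often transient luciferase assays in mammalian cell lines. A receptor–molecule pair is called responsive (active) if the original authors judged its signal statistically different from baseline and non-responsive (inactive) otherwise.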

OR10H4 (Homo sapiens) = target: T2, OR10H4 (Homo sapiens) (UniProt Q8NGA5)
T2 sequence (whole entry): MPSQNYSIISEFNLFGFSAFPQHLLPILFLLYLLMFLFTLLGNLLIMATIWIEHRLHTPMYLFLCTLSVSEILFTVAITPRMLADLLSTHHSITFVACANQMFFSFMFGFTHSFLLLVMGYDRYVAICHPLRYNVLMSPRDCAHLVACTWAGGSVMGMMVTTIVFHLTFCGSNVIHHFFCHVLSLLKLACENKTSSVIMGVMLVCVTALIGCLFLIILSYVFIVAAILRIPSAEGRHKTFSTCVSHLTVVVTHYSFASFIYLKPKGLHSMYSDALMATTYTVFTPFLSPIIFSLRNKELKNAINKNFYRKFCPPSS
Summary of the method: as §1

OR10H5 (Homo sapiens) = target: T3, OR10H5 (Homo sapiens) (UniProt Q8NGA6)
T3 sequence (whole entry): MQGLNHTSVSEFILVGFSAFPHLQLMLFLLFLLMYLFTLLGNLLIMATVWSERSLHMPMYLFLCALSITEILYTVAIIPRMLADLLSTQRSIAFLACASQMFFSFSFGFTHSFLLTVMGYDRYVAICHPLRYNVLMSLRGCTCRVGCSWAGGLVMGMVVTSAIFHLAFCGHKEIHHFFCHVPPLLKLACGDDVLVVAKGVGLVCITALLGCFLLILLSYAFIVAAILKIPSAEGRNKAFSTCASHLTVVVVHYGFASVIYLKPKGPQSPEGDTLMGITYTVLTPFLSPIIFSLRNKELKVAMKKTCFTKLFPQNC
Summary of the method: as §1

OR10J1 (Homo sapiens) = target: T4, OR10J1 (Homo sapiens) (UniProt P30954)
T4 sequence (whole entry): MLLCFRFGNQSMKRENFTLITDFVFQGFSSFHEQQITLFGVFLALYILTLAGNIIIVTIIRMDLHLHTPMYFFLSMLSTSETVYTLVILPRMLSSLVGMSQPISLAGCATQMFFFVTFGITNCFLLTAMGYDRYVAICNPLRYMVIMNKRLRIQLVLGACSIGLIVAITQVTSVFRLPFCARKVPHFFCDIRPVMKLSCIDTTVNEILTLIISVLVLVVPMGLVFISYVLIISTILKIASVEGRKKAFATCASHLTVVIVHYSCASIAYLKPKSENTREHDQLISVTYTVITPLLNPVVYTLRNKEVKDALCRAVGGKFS
Summary of the method: as §1

OR10J3 (Homo sapiens) = target: T5, OR10J3 (Homo sapiens) (UniProt Q5JRS4)
T5 sequence (whole entry): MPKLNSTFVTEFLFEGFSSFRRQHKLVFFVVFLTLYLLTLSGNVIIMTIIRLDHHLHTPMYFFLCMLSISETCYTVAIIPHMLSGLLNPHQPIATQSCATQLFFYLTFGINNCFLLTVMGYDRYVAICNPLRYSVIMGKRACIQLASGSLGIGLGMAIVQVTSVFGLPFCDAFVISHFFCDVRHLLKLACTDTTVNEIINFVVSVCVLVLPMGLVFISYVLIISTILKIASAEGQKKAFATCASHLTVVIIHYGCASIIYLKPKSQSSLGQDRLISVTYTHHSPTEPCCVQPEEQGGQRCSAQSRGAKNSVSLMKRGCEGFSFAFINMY
Summary of the method: as §1

OR10J5 (Homo sapiens) = target: T6, OR10J5 (Homo sapiens) (UniProt Q8NHC4)
T6 sequence (whole entry): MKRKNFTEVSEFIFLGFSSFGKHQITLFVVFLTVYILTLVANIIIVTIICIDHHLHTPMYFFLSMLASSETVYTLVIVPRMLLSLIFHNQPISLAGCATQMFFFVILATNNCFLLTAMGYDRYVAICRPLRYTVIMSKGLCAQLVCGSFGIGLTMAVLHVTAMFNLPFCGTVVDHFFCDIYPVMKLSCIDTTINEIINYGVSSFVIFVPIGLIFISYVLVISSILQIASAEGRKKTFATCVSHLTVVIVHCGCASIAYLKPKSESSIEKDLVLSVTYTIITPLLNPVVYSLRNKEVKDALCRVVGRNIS
Summary of the method: as §1

OR10K1 (Homo sapiens) = target: T7, OR10K1 (Homo sapiens) (UniProt Q8NGX5)
T7 sequence (whole entry): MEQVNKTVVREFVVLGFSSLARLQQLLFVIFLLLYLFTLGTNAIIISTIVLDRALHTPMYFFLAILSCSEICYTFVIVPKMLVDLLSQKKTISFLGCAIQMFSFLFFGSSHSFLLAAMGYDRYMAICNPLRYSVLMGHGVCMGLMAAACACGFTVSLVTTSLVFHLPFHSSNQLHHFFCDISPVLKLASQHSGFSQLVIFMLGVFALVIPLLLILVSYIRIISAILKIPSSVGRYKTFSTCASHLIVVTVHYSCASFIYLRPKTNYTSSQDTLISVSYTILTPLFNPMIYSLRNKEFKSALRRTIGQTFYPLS
Summary of the method: as §1

OR10K2 (Homo sapiens) = target: T8, OR10K2 (Homo sapiens) (UniProt Q6IF99)
T8 sequence (whole entry): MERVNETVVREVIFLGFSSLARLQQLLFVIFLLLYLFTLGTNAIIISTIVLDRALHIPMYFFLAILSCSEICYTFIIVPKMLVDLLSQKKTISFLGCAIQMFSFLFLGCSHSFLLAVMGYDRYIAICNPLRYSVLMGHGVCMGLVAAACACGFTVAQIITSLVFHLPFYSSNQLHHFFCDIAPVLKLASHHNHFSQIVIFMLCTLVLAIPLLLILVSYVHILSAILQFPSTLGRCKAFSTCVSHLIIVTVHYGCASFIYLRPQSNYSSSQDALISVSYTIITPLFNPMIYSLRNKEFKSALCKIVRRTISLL
Summary of the method: as §1

OR10P1 (Homo sapiens) = target: T9, OR10P1 (Homo sapiens) (UniProt Q8NGE3)
T9 sequence (whole entry): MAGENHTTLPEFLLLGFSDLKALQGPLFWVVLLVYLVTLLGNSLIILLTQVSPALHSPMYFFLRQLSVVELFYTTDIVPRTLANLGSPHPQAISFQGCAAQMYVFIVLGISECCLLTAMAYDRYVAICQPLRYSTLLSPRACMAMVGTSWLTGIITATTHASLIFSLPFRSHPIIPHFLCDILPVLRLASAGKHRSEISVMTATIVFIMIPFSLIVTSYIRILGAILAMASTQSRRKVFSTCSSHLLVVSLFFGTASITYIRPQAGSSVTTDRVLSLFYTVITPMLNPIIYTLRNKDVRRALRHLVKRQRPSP
Summary of the method: as §1

OR10Q1 (Homo sapiens) = target: T10, OR10Q1 (Homo sapiens) (UniProt Q8NGQ4)
T10 sequence (whole entry): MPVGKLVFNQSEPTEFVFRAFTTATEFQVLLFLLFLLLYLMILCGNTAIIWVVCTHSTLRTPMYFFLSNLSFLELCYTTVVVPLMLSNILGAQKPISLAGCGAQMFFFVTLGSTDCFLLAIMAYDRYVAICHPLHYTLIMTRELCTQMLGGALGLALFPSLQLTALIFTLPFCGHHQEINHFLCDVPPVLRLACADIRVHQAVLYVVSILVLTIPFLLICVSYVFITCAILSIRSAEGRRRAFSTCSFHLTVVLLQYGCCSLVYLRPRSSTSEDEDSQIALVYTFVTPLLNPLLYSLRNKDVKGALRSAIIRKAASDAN
Summary of the method: as §1

Measured: odorant receptor agonist call

CCCCCC(S)C(C)CO (stereo not given)
inactive: all assays above
